Assay results as given in ChEMBL document CHEMBL1124493, “Synthesis and tumor uptake of 5-82Br- and 5-131I-labeled 5-halo-1-(2-fluoro-2-deoxy-beta-D-ribofuranosyl)uracils” (J Med Chem, 1989).

Assays:
Mus musculus [1] = assay: Biodistribution of intravenously injected [131I]-labeled compound in bone of BDF1 female mice bearing subcutaneous Lewis lung carcinoma after 0.5 hours; type: ADME, organism-based, Bone element; conditions: in vivo, iv
Outline: (§1)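 Female BDF1 mice bearing subcutaneous Lewis lung carcinoma received a single intravenous dose of 0.5-1.8 μg of the 131I-labeled nucleoside (55-110 kBq). They were sacrificed at set times, and tissues were weighed wet and γ-counted. Activity is expressed as percent of injected dose per gram of wet tissue, given as mean ± standard deviation for six animals.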

Mus musculus [2] = assay: Biodistribution of intravenously injected [131I]-labeled compound in bone of BDF1 female mice bearing subcutaneous Lewis lung carcinoma after 1 hours; type: ADME, organism-based, Bone element; conditions: in vivo, iv; outline: as §1
Mus musculus [3] = assay: Biodistribution of intravenously injected [82Br]-labeled compound in blood of BDF1 female mice bearing subcutaneous Lewis lung carcinoma after 4 hours; type: ADME, organism-based; conditions: in vivo, iv, in the assay text read “[131I]-labeled” for “[82Br]-labeled”
Mus musculus [4] = assay: Biodistribution of intravenously injected [131I]-labeled compound in gut of BDF1 female mice bearing subcutaneous Lewis lung carcinoma after 2 hours; type: ADME, organism-based; conditions: in vivo, iv; outline: as §1
Mus musculus [5] = assay: Biodistribution of intravenously injected [131I]-labeled compound in heart of BDF1 female mice bearing subcutaneous Lewis lung carcinoma after 4 hours; type: ADME, organism-based; conditions: in vivo, iv; outline: as §1
Mus musculus [6] = assay: Biodistribution of intravenously injected [131I]-labeled compound in kidney of BDF1 female mice bearing subcutaneous Lewis lung carcinoma after 0.5 hours; type: ADME, organism-based; conditions: in vivo, iv; outline: as §1
Mus musculus [7] = assay: Biodistribution of intravenously injected [131I]-labeled compound in kidney of BDF1 female mice bearing subcutaneous Lewis lung carcinoma after 8 hours; type: ADME, organism-based; conditions: in vivo, iv; outline: as §1
Mus musculus [8] = assay: Biodistribution of intravenously injected [131I]-labeled compound in lung of BDF1 female mice bearing subcutaneous Lewis lung carcinoma after 1 hours; type: ADME, organism-based; conditions: in vivo, iv; outline: as §1
Mus musculus [9] = assay: Biodistribution of intravenously injected [131I]-labeled compound in liver of BDF1 female mice bearing subcutaneous Lewis lung carcinoma after 0.25 hours; type: ADME, organism-based; conditions: in vivo, iv; outline: as §1
Mus musculus [10] = assay: Biodistribution of intravenously injected [131I]-labeled compound in liver of BDF1 female mice bearing subcutaneous Lewis lung carcinoma after 2 hours; type: ADME, organism-based; conditions: in vivo, iv; outline: as §1
Mus musculus [11] = assay: Biodistribution of intravenously injected [131I]-labeled compound in liver of BDF1 female mice bearing subcutaneous Lewis lung carcinoma after 24 hours; type: ADME, organism-based; conditions: in vivo, iv; outline: as §1
Mus musculus [12] = assay: Biodistribution of intravenously injected [131I]-labeled compound in liver of BDF1 female mice bearing subcutaneous Lewis lung carcinoma after 4 hours; type: ADME, organism-based; conditions: in vivo, iv; outline: as §1
Mus musculus [13] = assay: Biodistribution of intravenously injected [131I]-labeled compound in muscle of BDF1 female mice bearing subcutaneous Lewis lung carcinoma after 1 hours; type: ADME, organism-based, Muscle tissue; conditions: in vivo, iv
Outline: (§2)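 Female BDF1 mice with subcutaneous Lewis lung carcinoma given i.v. 0.5-1.8 μg of 131I-labeled nucleoside (55-110 kBq). Killed at set times. Tissues weighed wet and γ-counted. Radioactivity expressed as percent injected dose per gram wet tissue, mean ± SD of six animals.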

Mus musculus [14] = assay: Biodistribution of intravenously injected [131I]-labeled compound in muscle of BDF1 female mice bearing subcutaneous Lewis lung carcinoma after 2 hours; type: ADME, organism-based, Muscle tissue; conditions: in vivo, iv; outline: as §2
Mus musculus [15] = assay: Biodistribution of intravenously injected [131I]-labeled compound in skin of BDF1 female mice bearing subcutaneous Lewis lung carcinoma after 24 hours; type: ADME, organism-based, Zone of skin; conditions: in vivo, iv; outline: as §2
Mus musculus [16] = assay: Biodistribution of intravenously injected [131I]-labeled compound in skin of BDF1 female mice bearing subcutaneous Lewis lung carcinoma after 4 hours; type: ADME, organism-based, Zone of skin; conditions: in vivo, iv; outline: as §2
Mus musculus [17] = assay: Biodistribution of intravenously injected [131I]-labeled compound in skin of BDF1 female mice bearing subcutaneous Lewis lung carcinoma after 2 hours; type: ADME, organism-based, Zone of skin; conditions: in vivo, iv; outline: as §2
Mus musculus [18] = assay: Biodistribution of intravenously injected [131I]-labeled compound in spleen of BDF1 female mice bearing subcutaneous Lewis lung carcinoma after 0.50 hours; type: ADME, organism-based; conditions: in vivo, iv, 0.5 h; outline: as §2
Mus musculus [19] = organism: Mus musculus; assay: Urinary [131I]- compound observed in BDF1 female mice bearing lewis lung tumor after 6-7 hr of injected [131I]-compound; type: functional, tissue-based; conditions: Urine
Mus musculus [20] = assay: Biodistribution of intravenously injected [131I]-labeled compound in tumor of BDF1 female mice bearing subcutaneous Lewis lung carcinoma after 1 hours; type: ADME, organism-based; conditions: in vivo, iv; outline: as §2
Mus musculus [21] = assay: Biodistribution of intravenously injected [82Br]-labeled compound in spleen of BDF1 female mice bearing subcutaneous Lewis lung carcinoma after 1 hours; type: ADME, organism-based; conditions: in vivo, iv
Outline: (§3)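 Female BDF1 mice with subcutaneous Lewis lung carcinoma given an iv injection of [82Br]-labelled nucleoside, 47-130 μg carrying 20-60 kBq 82Br. Tissues were excised, weighed wet and γ-counted. Values are percent injected dose per gram of wet tissue, mean ± standard deviation of six animals, with organ-to-tumour ratios derived.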

Mus musculus [22] = assay: Biodistribution of intravenously injected [82Br]-labeled compound in spleen of BDF1 female mice bearing subcutaneous Lewis lung carcinoma after 4 hours; type: ADME, organism-based; conditions: in vivo, iv
Mus musculus [23] = assay: Biodistribution of intravenously injected [82Br]-labeled compound in gut of BDF1 female mice bearing subcutaneous Lewis lung carcinoma after 0.25 hours; type: ADME, organism-based; conditions: in vivo, iv
Outline: (§4)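 82Br-labeled nucleoside given intravenously to female BDF1 mice bearing subcutaneous Lewis lung carcinoma, at 47-130 μg carrying 20-60 kBq. Mice sacrificed at each time point. Wet-weighed tissues γ-counted. Values are percent injected dose per gram wet tissue, mean ± SD, n = 6.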

Mus musculus [24] = assay: Biodistribution of intravenously injected [82Br]-labeled compound in gut of BDF1 female mice bearing subcutaneous Lewis lung carcinoma after 0.50 hours; type: ADME, organism-based; conditions: in vivo, iv, 0.5 h; outline: as §4
Mus musculus [25] = assay: Biodistribution of intravenously injected [82Br]-labeled compound in gut of BDF1 female mice bearing subcutaneous Lewis lung carcinoma after 2 hours; type: ADME, organism-based; conditions: in vivo, iv; outline: as §3
Mus musculus [26] = assay: Biodistribution of intravenously injected [82Br]-labeled compound in heart of BDF1 female mice bearing subcutaneous Lewis lung carcinoma after 0.50 hours; type: ADME, organism-based; conditions: in vivo, iv, 0.5 h; outline: as §3
Mus musculus [27] = assay: Biodistribution of intravenously injected [82Br]-labeled compound in heart of BDF1 female mice bearing subcutaneous Lewis lung carcinoma after 4 hours; type: ADME, organism-based; conditions: in vivo, iv; outline: as §3
Mus musculus [28] = assay: Biodistribution of intravenously injected [82Br]-labeled compound in kidney of BDF1 female mice bearing subcutaneous Lewis lung carcinoma after 0.5 hours; type: ADME, organism-based; conditions: in vivo, iv; outline: as §3
Mus musculus [29] = assay: Biodistribution of intravenously injected [82Br]-labeled compound in kidney of BDF1 female mice bearing subcutaneous Lewis lung carcinoma after 4 hours; type: ADME, organism-based; conditions: in vivo, iv; outline: as §3
Mus musculus [30] = assay: Biodistribution of intravenously injected [82Br]-labeled compound in kidney of BDF1 female mice bearing subcutaneous Lewis lung carcinoma after 8 hours; type: ADME, organism-based; conditions: in vivo, iv; outline: as §3
Mus musculus [31] = assay: Biodistribution of intravenously injected [82Br]-labeled compound in liver of BDF1 female mice bearing subcutaneous Lewis lung carcinoma after 1 hours; type: ADME, organism-based; conditions: in vivo, iv; outline: as §3
Mus musculus [32] = assay: Biodistribution of intravenously injected [82Br]-labeled compound in muscle of BDF1 female mice bearing subcutaneous Lewis lung carcinoma after 8 hours; type: ADME, organism-based, Muscle tissue; conditions: in vivo, iv; outline: as §3
Mus musculus [33] = assay: Biodistribution of intravenously injected [82Br]-labeled compound in skin of BDF1 female mice bearing subcutaneous Lewis lung carcinoma after 2 hours; type: ADME, organism-based, Zone of skin; conditions: in vivo, iv; outline: as §3
Mus musculus [34] = assay: Biodistribution of intravenously injected [82Br]-labeled compound in skin of BDF1 female mice bearing subcutaneous Lewis lung carcinoma after 4 hours; type: ADME, organism-based, Zone of skin; conditions: in vivo, iv; outline: as §3
Mus musculus [35] = assay: Biodistribution of intravenously injected [82Br]-labeled compound in liver of BDF1 female mice bearing subcutaneous Lewis lung carcinoma after 4 hours; type: ADME, organism-based; conditions: in vivo, iv; outline: as §3
Mus musculus [36] = assay: Biodistribution of intravenously injected [82Br]-labeled compound in lung of BDF1 female mice bearing subcutaneous Lewis lung carcinoma after 0.25 hours; type: ADME, organism-based; conditions: in vivo, iv; outline: as §3
Mus musculus [37] = assay: Biodistribution of intravenously injected [82Br]-labeled compound in stomach of BDF1 female mice bearing subcutaneous Lewis lung carcinoma after 0.50 hours; type: ADME, organism-based; conditions: in vivo, iv, 0.5 h
Mus musculus [38] = assay: Biodistribution of intravenously injected [82Br]-labeled compound in skin of BDF1 female mice bearing subcutaneous Lewis lung carcinoma after 0.25 hours; type: ADME, organism-based, Zone of skin; conditions: in vivo, iv; outline: as §3

For `O=c1[nH]c(=O)n([C@@H]2O[C@H](CO)[C@@H](O)[C@H]2F)cc1I`, which Injected dose/g (Mus musculus [1]) is on record?
Its Injected dose/g is 1.8%.

And the Injected dose/g (Mus musculus [2])?
The Injected dose/g was 1.5%.

What about the Injected dose/g (Mus musculus [3]) of the same compound?
The Injected dose/g was 8.5%.

What about the Injected dose/g (Mus musculus [4]) of the same compound?
Its Injected dose/g is 1.9%.

And the Injected dose/g (Mus musculus [5])?
Its Injected dose/g is 3.5%.

And the Injected dose/g (Mus musculus [6])?
The Injected dose/g was 18.5%.

And the Injected dose/g (Mus musculus [7])?
The Injected dose/g was 4.1%.

And the Injected dose/g (Mus musculus [8])?
The Injected dose/g was 7%.

What about the Injected dose/g (Mus musculus [9]) of the same compound?
Its Injected dose/g is 5.3%.

What about the Injected dose/g (Mus musculus [10]) of the same compound?
The Injected dose/g was 2.8%.

And the Injected dose/g (Mus musculus [11])?
Its Injected dose/g is 0.1%.

And the Injected dose/g (Mus musculus [12])?
Its Injected dose/g is 2.6%.

And the Injected dose/g (Mus musculus [13])?
Its Injected dose/g is 2.3%.

And the Injected dose/g (Mus musculus [14])?
Its Injected dose/g is 1.3%.

What about the Injected dose/g (Mus musculus [15]) of the same compound?
Its Injected dose/g is 0.1%.

And the Injected dose/g (Mus musculus [16])?
The Injected dose/g was 3.5%.

And the Injected dose/g (Mus musculus [17])?
Its Injected dose/g is 3.2%.

And the Injected dose/g (Mus musculus [18])?
Its Injected dose/g is 2.9%.

What about the Radioactive constituents (Mus musculus [19]) of the same compound?
The Radioactive constituents was 60.2%.

What about the Injected dose/g (Mus musculus [20]) of the same compound?
The Injected dose/g was 4.1%.

What does the source list for `O=c1[nH]c(=O)n([C@H]2O[C@@H](CO)[C@H](O)[C@H]2F)cc1Br`?
Injected dose/g (Mus musculus [21]): 0.38%; Injected dose/g (Mus musculus [22]): 0.28%; Injected dose/g (Mus musculus [23]): 1.19%; Injected dose/g (Mus musculus [24]): 0.72%; Injected dose/g (Mus musculus [25]): 0.41%; Injected dose/g (Mus musculus [26]): 0.76%; Injected dose/g (Mus musculus [27]): 0.49%; Injected dose/g (Mus musculus [28]): 2.68%; Injected dose/g (Mus musculus [29]): 0.48%; Injected dose/g (Mus musculus [30]): 0.53%; Injected dose/g (Mus musculus [31]): 0.34%; Injected dose/g (Mus musculus [32]): 0.14%; Injected dose/g (Mus musculus [33]): 0.39%; Injected dose/g (Mus musculus [34]): 0.31%; Injected dose/g (Mus musculus [35]): 0.23%; Injected dose/g (Mus musculus [36]): 1.7%; Injected dose/g (Mus musculus [37]): 0.79%; Injected dose/g (Mus musculus [38]): 1.39%
